The target in data set [1] is T1, Diacylglycerol lipase-alpha (Homo sapiens, UniProt Q9Y4D2).
T1 sequence (Q9Y4D2 whole entry): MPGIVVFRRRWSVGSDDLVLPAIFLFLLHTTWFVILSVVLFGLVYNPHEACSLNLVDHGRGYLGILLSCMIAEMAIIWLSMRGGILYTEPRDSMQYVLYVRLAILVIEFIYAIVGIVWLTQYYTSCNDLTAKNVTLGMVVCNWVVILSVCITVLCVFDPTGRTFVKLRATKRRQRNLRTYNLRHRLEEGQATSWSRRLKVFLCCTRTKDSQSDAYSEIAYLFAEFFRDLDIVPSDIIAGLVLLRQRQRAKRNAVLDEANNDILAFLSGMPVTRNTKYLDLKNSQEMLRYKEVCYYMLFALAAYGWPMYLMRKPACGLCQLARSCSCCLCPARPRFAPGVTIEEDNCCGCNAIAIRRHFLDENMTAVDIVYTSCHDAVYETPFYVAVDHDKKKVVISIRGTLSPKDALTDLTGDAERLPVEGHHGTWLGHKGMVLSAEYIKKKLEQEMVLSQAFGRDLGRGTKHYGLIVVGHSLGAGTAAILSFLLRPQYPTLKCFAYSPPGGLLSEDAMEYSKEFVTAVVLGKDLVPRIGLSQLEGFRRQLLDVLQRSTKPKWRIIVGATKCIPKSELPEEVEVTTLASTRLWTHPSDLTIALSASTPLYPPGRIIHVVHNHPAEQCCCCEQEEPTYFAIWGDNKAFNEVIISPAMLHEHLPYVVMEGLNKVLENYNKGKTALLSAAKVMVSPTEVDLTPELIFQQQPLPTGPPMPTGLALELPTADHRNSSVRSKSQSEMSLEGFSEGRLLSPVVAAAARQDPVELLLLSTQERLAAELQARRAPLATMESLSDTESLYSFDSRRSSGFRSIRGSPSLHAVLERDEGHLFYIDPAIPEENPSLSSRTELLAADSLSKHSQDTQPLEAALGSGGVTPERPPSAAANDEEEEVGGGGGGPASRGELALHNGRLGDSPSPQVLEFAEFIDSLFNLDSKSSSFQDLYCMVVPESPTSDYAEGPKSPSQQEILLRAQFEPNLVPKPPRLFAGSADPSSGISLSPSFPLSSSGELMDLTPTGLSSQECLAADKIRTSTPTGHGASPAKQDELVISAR
Put plainly: Inhibition of full length recombinant human DAGLalpha expressed in HEK293T cell membranes using PNP butyrate as substrate by colorimetric assay. The arrangement: species or system HEK-293T. In a few lines: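 Membranes from HEK293T cells transiently transfected with human DAGLα (PEI transfection, harvested at 72 h), used at 0.05 µg/µL final protein in 50 mM HEPES pH 7.2. Activity was read colorimetrically from para-nitrophenylbutyrate hydrolysis. n = 4, mean ± SEM.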

Data set [2] concerns the target T2, Diacylglycerol lipase-beta (Mus musculus, UniProt Q91WC9).
T2 sequence (Q91WC9 whole entry): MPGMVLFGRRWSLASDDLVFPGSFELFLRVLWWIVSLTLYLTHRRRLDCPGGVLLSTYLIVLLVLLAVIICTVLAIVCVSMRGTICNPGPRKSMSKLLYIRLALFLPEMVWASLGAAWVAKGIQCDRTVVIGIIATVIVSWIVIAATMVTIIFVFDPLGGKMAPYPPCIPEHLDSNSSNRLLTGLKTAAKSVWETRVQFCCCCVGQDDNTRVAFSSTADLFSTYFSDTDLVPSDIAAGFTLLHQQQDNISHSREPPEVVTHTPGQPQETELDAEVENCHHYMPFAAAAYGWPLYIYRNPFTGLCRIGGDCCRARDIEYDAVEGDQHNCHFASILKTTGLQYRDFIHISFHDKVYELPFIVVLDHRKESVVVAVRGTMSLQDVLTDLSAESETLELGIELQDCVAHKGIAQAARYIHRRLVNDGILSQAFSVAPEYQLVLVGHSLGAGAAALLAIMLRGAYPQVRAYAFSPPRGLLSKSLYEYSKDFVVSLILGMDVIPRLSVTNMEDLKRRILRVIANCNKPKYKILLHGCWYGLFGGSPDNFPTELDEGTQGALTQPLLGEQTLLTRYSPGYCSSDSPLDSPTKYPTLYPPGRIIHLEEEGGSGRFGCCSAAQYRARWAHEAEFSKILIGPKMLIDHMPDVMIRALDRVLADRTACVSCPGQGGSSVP
Put plainly: Inhibition of recombinant mouse DAGLbeta expressed in HEK293T cell membranes using PNP butyrate as substrate by colorimetric assay. Details: species or system HEK-293T. A digest of the protocol: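 Membranes from HEK293T cells transiently transfected with mouse DAGLβ. Activity was read colorimetrically as hydrolysis of para-nitrophenylbutyrate surrogate substrate over a concentration range of inhibitor. n = 4, mean ± SEM.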

In data set [3] the test system is Mus musculus. Kind of data set: Inhibition of fasting-induced refeeding in 18 hrs fasted C57Bl/6J mouse at 50 mg/kg, ip administered as single dose 30 mins prior to refeeding measured up to 16 hrs. It is filed as functional, organism-based.
The test system of data set [4] is Mus musculus. Kind of data set: Toxicity in 18 hrs fasted C57Bl/6J mouse model of fasting-induced refeeding assessed as hypolocomotion at 50 mg/kg, ip administered as single dose 30 mins prior to refeeding measured after 24 hrs. The class given is organism-based. The conditions noted are these: in vivo.
In data set [5] the test system is Mus musculus. Put plainly: Ex vivo inhibition of FP-TAMRA probe binding to carboxylesterase in mouse liver at 3 to 50 mg/kg, ip after 4 hrs by gel-based competitive activity based protein profiling assay. It is filed as functional, organism-based.
Data set [6] concerns the target T3, Monoacylglycerol lipase ABHD6 (Homo sapiens, UniProt Q9BV23).
T3 sequence (Q9BV23 whole entry): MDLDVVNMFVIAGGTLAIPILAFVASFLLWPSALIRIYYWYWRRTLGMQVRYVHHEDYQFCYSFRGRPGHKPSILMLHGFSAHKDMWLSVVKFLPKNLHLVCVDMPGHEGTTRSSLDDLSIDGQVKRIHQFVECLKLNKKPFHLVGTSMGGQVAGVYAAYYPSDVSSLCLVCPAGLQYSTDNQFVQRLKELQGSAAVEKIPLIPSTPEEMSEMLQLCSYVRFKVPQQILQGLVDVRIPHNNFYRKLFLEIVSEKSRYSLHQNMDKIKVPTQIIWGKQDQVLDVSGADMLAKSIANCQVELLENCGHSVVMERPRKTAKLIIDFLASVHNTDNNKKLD
Kind of data set: Inhibition of human ABHD6 using 2-AG as natural substrate by fluorescence based assay. A digest of the protocol:
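Coupled fluorescence assay: 2-AG hydrolysis detected via glycerol kinase, glycerol-3-phosphate oxidase and HRP (0.2 U/mL each), 0.125 mM ATP and 10 µM Amplifu Red. Conditions: 25 µM 2-AG, 0.5% acetonitrile, 5% DMSO, ABHD6 membrane protein 40 µg/mL final. n = 4.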

Data set [7] has as its target T1, Diacylglycerol lipase-alpha. Put plainly: Inhibition of recombinant human DAGLalpha expressed in HEK293T cell membranes overexpressing MAGL using natural substrate 1-stearoyl-2-arachidonoly-sn-glycerol by fluorescence based assay. Details: species or system HEK-293T. In a few lines:
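Real-time coupled fluorescence readout of glycerol release from hDAGLα-transfected HEK293T membranes (50 µg/mL final protein) with 100 µM SAG substrate. Added: 5 µg/mL MAGL-overexpressing membranes, 0.0075% (w/v) Triton X-100, 0.2 U/mL each glycerol kinase, glycerol-3-phosphate oxidase and HRP, 0.125 mM ATP, 10 µM Amplifu Red, 5% DMSO. n = 4.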

Data set [8] concerns the target T4, Diacylglycerol lipase-alpha (Mus musculus, UniProt Q6WQJ1).
T4 sequence (Q6WQJ1 whole entry): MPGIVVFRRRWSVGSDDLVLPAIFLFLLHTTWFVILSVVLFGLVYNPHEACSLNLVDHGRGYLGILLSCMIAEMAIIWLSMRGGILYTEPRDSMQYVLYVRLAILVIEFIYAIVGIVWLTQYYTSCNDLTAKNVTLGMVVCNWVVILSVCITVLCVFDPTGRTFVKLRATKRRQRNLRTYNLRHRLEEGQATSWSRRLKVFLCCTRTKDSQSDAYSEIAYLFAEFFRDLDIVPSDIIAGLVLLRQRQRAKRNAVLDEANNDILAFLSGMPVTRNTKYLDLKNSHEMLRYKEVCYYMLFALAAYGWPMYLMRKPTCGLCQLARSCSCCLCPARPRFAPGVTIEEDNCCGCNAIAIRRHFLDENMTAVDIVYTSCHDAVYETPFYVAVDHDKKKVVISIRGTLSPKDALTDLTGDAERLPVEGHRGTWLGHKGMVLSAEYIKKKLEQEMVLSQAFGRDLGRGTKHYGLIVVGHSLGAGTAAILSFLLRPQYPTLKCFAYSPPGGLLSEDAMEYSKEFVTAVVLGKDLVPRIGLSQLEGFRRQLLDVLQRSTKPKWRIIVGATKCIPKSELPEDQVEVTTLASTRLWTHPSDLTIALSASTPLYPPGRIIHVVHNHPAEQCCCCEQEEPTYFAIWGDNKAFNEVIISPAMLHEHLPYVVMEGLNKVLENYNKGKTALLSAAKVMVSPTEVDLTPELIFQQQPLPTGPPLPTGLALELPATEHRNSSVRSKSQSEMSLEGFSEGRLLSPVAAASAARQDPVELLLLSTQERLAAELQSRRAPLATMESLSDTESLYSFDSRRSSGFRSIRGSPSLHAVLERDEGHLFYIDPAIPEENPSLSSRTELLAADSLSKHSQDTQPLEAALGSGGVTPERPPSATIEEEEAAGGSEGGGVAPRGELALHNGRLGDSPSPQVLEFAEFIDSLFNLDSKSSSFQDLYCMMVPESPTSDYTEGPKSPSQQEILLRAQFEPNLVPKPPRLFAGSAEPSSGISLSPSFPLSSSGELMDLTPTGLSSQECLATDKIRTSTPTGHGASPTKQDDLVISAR
Kind of data set: Inhibition of MB064 probe binding to DAGLalpha in mouse brain membrane proteome preincubated for 30 mins followed by MB064 probe addition measured after 20 mins by gel-based competitive activity based protein profiling assay. It is filed as cell membranes. A digest of the protocol:
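Mouse brain membrane proteome (2 mg/mL) preincubated with inhibitor or DMSO vehicle for 30 min at r.t., then labelled with MB064 at 250 nM final for 20 min at r.t. and quenched in Laemmli buffer. Fluorescent bands were quantified against vehicle set to 100%, and IC50 was taken from a variable-slope log(inhibitor) vs normalized response fit. n = 3.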

Data set [9] addresses T5, Diacylglycerol lipase-alpha (Homo sapiens) (UniProt Q9Y4D2).
T5 sequence (whole entry): T1 sequence (Q9Y4D2 whole entry)
Put plainly: Inhibition of DH379 probe binding to full length recombinant human DAGLalpha expressed in HEK293T cell membranes at 0.1 to 10000 nM after 30 mins by gel-based competitive activity based protein profiling assay. The conditions noted are these: HEK-293T. In a few lines:
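Membranes from HEK293T cells transiently transfected with human DAGLα were preincubated with inhibitor, then labelled with DAGL-tailored probe DH379 (1 μM, 30 min). Readout was fluorescent SDS gel. Band intensity was normalized to vehicle (100%) and fitted with a variable-slope dose-response curve. n = 3.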

Data set [10] addresses T6, Diacylglycerol lipase-beta (Homo sapiens) (UniProt Q8NCG7).
T6 sequence (whole entry): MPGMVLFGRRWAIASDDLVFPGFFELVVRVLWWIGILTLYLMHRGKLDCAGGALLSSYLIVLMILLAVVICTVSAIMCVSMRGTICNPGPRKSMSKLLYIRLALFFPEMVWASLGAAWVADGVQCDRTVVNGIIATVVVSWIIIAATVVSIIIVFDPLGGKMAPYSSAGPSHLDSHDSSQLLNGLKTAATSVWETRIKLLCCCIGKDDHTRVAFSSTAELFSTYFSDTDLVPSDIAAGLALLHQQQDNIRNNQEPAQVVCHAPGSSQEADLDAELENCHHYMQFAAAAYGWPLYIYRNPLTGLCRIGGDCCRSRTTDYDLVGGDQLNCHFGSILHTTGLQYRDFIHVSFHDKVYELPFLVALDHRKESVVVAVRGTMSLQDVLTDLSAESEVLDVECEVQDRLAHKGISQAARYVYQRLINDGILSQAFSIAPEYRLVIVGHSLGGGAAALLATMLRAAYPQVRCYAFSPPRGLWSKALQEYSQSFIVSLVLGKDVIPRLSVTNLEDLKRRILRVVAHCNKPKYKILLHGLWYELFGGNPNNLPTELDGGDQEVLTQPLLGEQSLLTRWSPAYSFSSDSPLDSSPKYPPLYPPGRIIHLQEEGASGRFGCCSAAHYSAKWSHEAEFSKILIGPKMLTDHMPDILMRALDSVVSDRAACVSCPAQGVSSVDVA
Kind of data set: Inhibition of DH379 probe binding to full length recombinant human DAGLbeta expressed in HEK293T cell membranes at 0.1 to 10000 nM after 30 mins by gel-based competitive activity based protein profiling assay. Conditions: HEK-293T. A digest of the protocol: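 HEK293T cells transiently transfected with full-length human DAGLβ cDNA (PEI:DNA 3:1), harvested at 72h; membrane fraction diluted to 1 mg/mL protein. Inhibitor-treated membranes were labelled with DAGL-tailored probe DH379 (1 μM, 30 min), then run on fluorescent SDS-PAGE. Band intensity was normalised to vehicle (100%), and IC50 was fitted to log(inhibitor) vs normalised response with variable slope; n = 3.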

Active and inactive are the calls of the source. The rule behind the calls is not given here.

As a reminder, the IC50 is the concentration that gives 50% inhibition. As to `CCC1CCCCN1C(=O)n1ncc(C(O)(c2ccccc2)c2ccccc2)n1` (stereo unspecified), the figures for the IC50 in [1] and in data set [2] were 63.1 nM and 12600 nM, respectively.
With `C/C=C/C=O` [CROTONALDEHYDE], the inhibition entry with Mus musculus [3] and in the data set on Mus musculus [5] was “Active” in each case. Besides, the Activity entry with Mus musculus [4] is “Toxic”.
For the compound `O=C(N1CCCCC1Cc1ccccc1)n1cc(C(O)(c2ccccc2)c2ccccc2)nn1` (stereo unspecified), the values for the IC50 in data set [1], in [2] and in [6] were 25.1 nM, 79.4 nM and 39.8 nM, respectively.
Consider `O=C(N1CCCC[C@@H]1Cc1ccccc1)n1cc(-c2ccc(-c3ccccc3)cc2)nn1`, for which the IC50 in data set [1] was 0.794 nM; in data set [6], 2.51 nM; in [7], 25.1 nM; in data set [8], 7.94 nM.
For `O=C(N1CCCC[C@H]1Cc1ccccc1)n1cc(-c2ccc(-c3ccccc3)cc2)nn1`, the IC50 was 39.8 nM in data set [1], 631 nM in data set [6], 794 nM in data set [7] and 631 nM in data set [8].
As for `CCC1CCCCN1C(=O)n1cc(-c2ccc(-c3ccccc3)cc2)nn1` (stereo unspecified), the results for the IC50 in data set [1] and in [2] were 20 nM and 20000 nM, respectively.
As for `O=C(N1CCCCC1Cc1ccccc1)n1ncc(C(O)(c2ccccc2)c2ccccc2)n1` (stereo unspecified), the results for the IC50 in data set [1], in data set [2] and in data set [6] were 2.51 nM, 12.6 nM and 20 nM, respectively. For the same compound, the inhibition entry in [9] and in data set [10] was “Active” in each case.
With `C/C=C/[C@@H](O)C#N`, the inhibition entry with Mus musculus [3] and with Mus musculus [5] was “Active” each time. Also, in the data set on Mus musculus [4], the Activity entry is “Toxic”.

The values are drawn from ChEMBL document CHEMBL3877306, “Triazole Ureas Act as Diacylglycerol Lipase Inhibitors and Prevent Fasting-Induced Refeeding” (J Med Chem, 2017).
